Values after ≈ are worked out from the molar mass of the structure shown.
How the values were obtained:
Escherichia coli [1] = test: Antimicrobial activity against Escherichia coli MTCCB 1652 after 24 hrs by serial dilution method; format: functional; conditions: MTCCB 1652, 24 h
Method in brief: (§1)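 Tube serial dilution in nutrient broth at compound levels of 6.25, 12.5, 25, 50 and 100. Each tube received standardized microbial suspension (10^7 cells/mL) and was incubated 24 h at 37 °C. MIC was the lowest concentration preventing growth, i.e. maintaining or reducing inoculum viability.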

Staphylococcus aureus [2] = test: Antimicrobial activity against Staphylococcus aureus MTCCB 737 at 100 ug/mL after 16 to 20 hrs by disk diffusion method; format: functional; conditions: read-out: IZ
Method in brief: (§2)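 Nutrient agar disc diffusion against bacterial strains, compounds in DMSO at a single test concentration. DMSO blank; tetracycline as reference drug. Plates incubated 16–20 h at 37 °C, and the inhibition zone was measured.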

Staphylococcus aureus [3] = test: Antimicrobial activity against Staphylococcus aureus MTCCB 737 after 24 hrs by serial dilution method; format: functional; conditions: MTCCB 737, 24 h; method in brief: as §1
[4] = tested on: Staphylococcus epidermidis; test: Antimicrobial activity against Staphylococcus epidermidis MTCCB 1824 at 100 ug/mL after 16 to 20 hrs by disk diffusion method; format: functional; conditions: read-out: IZ; method in brief: as §2
Aspergillus niger [5] = test: Antimicrobial activity against Aspergillus niger at 100 ug/mL after 3 to 4 days by disk diffusion method; conditions: read-out: IZ
Aspergillus niger [6] = test: Antimicrobial activity against Aspergillus niger after 24 hrs by serial dilution method; format: functional; method in brief: as §1
Artemia salina = test: Toxicity against Artemia salina assessed as number of the nauplii died after 24 hrs; format: organism-based; conditions: in vivo
Method in brief: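 Artemia salina eggs were hatched in sea salt water (38 g/L) at 37 °C for 48 h with constant oxygen to give nauplii. Stocks were 10 mg per 2 mL DMSO, and five dilutions were run in triplicate with about 10 nauplii per vial. A DMSO-only vial served as control.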

Alternaria alternata [7] = test: Antimicrobial activity against Alternaria alternata at 100 ug/mL after 3 to 4 days by disk diffusion method; conditions: read-out: IZ
Alternaria alternata [8] = test: Antimicrobial activity against Alternaria alternata after 24 hrs by serial dilution method; format: functional; method in brief: as §1
Aspergillus fumigatus [9] = test: Antimicrobial activity against Aspergillus fumigatus at 100 ug/mL after 3 to 4 days by disk diffusion method; conditions: read-out: IZ
Escherichia coli [10] = test: Antimicrobial activity against Escherichia coli MTCCB 1652 at 100 ug/mL after 16 to 20 hrs by disk diffusion method; format: functional; conditions: read-out: IZ; method in brief: as §2
Aspergillus niger [11] = test: Antimicrobial activity against Aspergillus niger at 30 ug/mL after 3 to 4 days by disk diffusion method; conditions: read-out: IZ
Aspergillus fumigatus [12] = test: Antimicrobial activity against Aspergillus fumigatus at 30 ug/mL after 3 to 4 days by disk diffusion method; conditions: read-out: IZ
Alternaria alternata [13] = test: Antimicrobial activity against Alternaria alternata at 30 ug/mL after 3 to 4 days by disk diffusion method; conditions: read-out: IZ
Escherichia coli [14] = test: Antimicrobial activity against Escherichia coli MTCCB 1652 at 30 ug/mL after 16 to 20 hrs by disk diffusion method; format: functional; conditions: read-out: IZ
Method in brief: (§3)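 Nutrient agar disc diffusion against S. aureus MTCCB 737, S. epidermidis MTCCB 1824 and E. coli MTCCB 1652. Tetracycline served as the standard drug, and DMSO served as the blank. The inhibition zone was measured after 16–20 h at 37 °C.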

[15] = tested on: Staphylococcus epidermidis; test: Antimicrobial activity against Staphylococcus epidermidis MTCCB 1824 at 30 ug/mL after 16 to 20 hrs by disk diffusion method; format: functional; conditions: read-out: IZ; method in brief: as §3
Staphylococcus aureus [16] = test: Antimicrobial activity against Staphylococcus aureus MTCCB 737 at 30 ug/mL after 16 to 20 hrs by disk diffusion method; format: functional; conditions: read-out: IZ; method in brief: as §3

Molecule | MIC (Escherichia coli [1]) [µg/mL] | zone of inhibition at 100 µg/mL (Staphylococcus aureus [2]) [mm] | MIC (Staphylococcus aureus [3]) [µg/mL] | zone of inhibition at 100 µg/mL [4] [mm] | zone of inhibition at 100 µg/mL (Aspergillus niger [5]) [mm] | MIC (Aspergillus niger [6]) [µg/mL] | LC50 (Artemia salina) [ppm] | zone of inhibition at 100 µg/mL (Alternaria alternata [7]) [mm] | MIC (Alternaria alternata [8]) [µg/mL] | zone of inhibition at 100 µg/mL (Aspergillus fumigatus [9]) [mm] | zone of inhibition at 100 µg/mL (Escherichia coli [10]) [mm] | zone of inhibition at 30 µg/mL (Aspergillus niger [11]) [mm] | zone of inhibition at 30 µg/mL (Aspergillus fumigatus [12]) [mm] | zone of inhibition at 30 µg/mL (Alternaria alternata [13]) [mm] | zone of inhibition at 30 µg/mL (Escherichia coli [14]) [mm] | zone of inhibition at 30 µg/mL [15] [mm] | zone of inhibition at 30 µg/mL (Staphylococcus aureus [16]) [mm]
CSc1nn(-c2nnc(-c3ccccc3)c(-c3ccccc3)n2)c2nc3c(C#N)c(N)nn3c(N)c12 | > 100 | 24 | 50 (≈ 102 µM) | 22 | 18 | 25 (≈ 50.9 µM) | 2.31 | 16 | 25 (≈ 50.9 µM) | 22 | 17 | – | – | – | – | – | –
CSc1nn(-c2nnc(-c3ccccc3)c(-c3ccccc3)n2)c(N)c1C#N | – | 12 | – | 7 | 6 | – | – | 0 | – | 8 | 3 | – | – | – | – | – | –
Cc1nc2c(c(=O)[nH]1)c1nnc(-c3ccccc3)n1n2-c1nnc(-c2ccccc2)c(-c2ccccc2)n1 | 25 (≈ 50.2 µM) | 27 | 50 (≈ 100 µM) | 27 | 12 | 50 (≈ 100 µM) | 3.54 | 8 | 50 (≈ 100 µM) | 17 | 26 | – | – | – | – | – | –
CSc1nn(-c2nnc(-c3ccccc3)c(-c3ccccc3)n2)c2nc(-c3ccccc3)c(C(C)=O)c(N)c12 | – | 16 | – | 18 | 4 | – | – | 5 | – | 10 | 13 | – | – | – | – | – | –
O=C(O)c1cc(O)c(O)c(O)c1 [GALLIC ACID] | – | – | – | – | – | – | 4.53 | – | – | – | – | – | – | – | – | – | –
BLEOMYCIN | – | – | – | – | – | – | 0.41 | – | – | – | – | – | – | – | – | – | –
CSc1nn(-c2nnc(-c3ccccc3)c(-c3ccccc3)n2)c2nc(C)c3c(=O)[nH]cnc3c12 | – | 17 | – | 17 | 10 | – | – | 12 | – | 11 | 10 | – | – | – | – | – | –
CC(=O)N1CCN(c2ccc(OCC3COC(Cn4ccnc4)(c4ccc(Cl)cc4Cl)O3)cc2)CC1 (configuration not stated) [KETOCONAZOLE] | – | – | – | – | – | 6.25 (≈ 11.8 µM) | – | – | 6.25 (≈ 11.8 µM) | – | – | 20 | 18 | 21 | – | – | –
S=c1nc2c3c(n(-c4nnc(-c5ccccc5)c(-c5ccccc5)n4)nc3[nH]1)N=C(c1ccccc1)N2 | – | 16 | – | 13 | 11 | – | – | 5 | – | 9 | 9 | – | – | – | – | – | –
N#Cc1c(N)nn2c(N)c3c(nc12)n(-c1nnc(-c2ccccc2)c(-c2ccccc2)n1)n1c(=O)c2ccccc2nc31 | > 100 | 26 | 50 (≈ 88.9 µM) | 23 | 19 | > 100 | 1.39 | 19 | 50 (≈ 88.9 µM) | 21 | 20 | – | – | – | – | – | –
CSc1nn(-c2nnc(-c3ccccc3)c(-c3ccccc3)n2)c2nc(-c3ccccc3)c3c(C)c(C#N)c(N)nc3c12 | 25 (≈ 43.3 µM) | 25 | 50 (≈ 86.6 µM) | 22 | 11 | > 100 | 0.58 | 9 | > 100 | 16 | 19 | – | – | – | – | – | –
Nc1nc(=S)[nH]c2nn(-c3nnc(-c4ccccc4)c(-c4ccccc4)n3)c(N)c12 | – | 9 | – | 11 | 7 | – | – | 2 | – | 11 | 13 | – | – | – | – | – | –
Cc1nc2c(c(=O)[nH]1)c1nnc(C)c(=O)n1n2-c1nnc(-c2ccccc2)c(-c2ccccc2)n1 | 12.5 (≈ 27 µM) | 28 | 25 (≈ 53.9 µM) | 26 | 15 | 25 (≈ 53.9 µM) | 6.49 | 16 | 50 (≈ 108 µM) | 19 | 29 | – | – | – | – | – | –
CC(=O)c1c(-c2ccccc2)nc2c3c(nn2-c2nnc(-c4ccccc4)c(-c4ccccc4)n2)N(c2ccccc2)C(C)=Nc13 | – | 18 | – | 13 | 7 | – | – | 9 | – | 3 | 10 | – | – | – | – | – | –
CSc1nn(-c2nnc(-c3ccccc3)c(-c3ccccc3)n2)c2nc(C)c(C#N)c(N)c12 | – | 19 | – | 16 | 7 | – | – | 5 | – | 6 | 12 | – | – | – | – | – | –
CSc1nn(-c2nnc(-c3ccccc3)c(-c3ccccc3)n2)c2nc(C)[nH]c(=O)c12 | – | 14 | – | 11 | 9 | – | – | 10 | – | 12 | 5 | – | – | – | – | – | –
CN(C)[C@@H]1C(O)=C(C(N)=O)C(=O)[C@@]2(O)C(O)=C3C(=O)c4c(O)cccc4[C@@](C)(O)[C@H]3C[C@@H]12 [TETRACYCLINE] | 12.5 (≈ 28.1 µM) | – | 6.25 (≈ 14.1 µM) | – | – | – | – | – | – | – | – | – | – | – | 28 | 25 | 30
Cc1nc2c(c(NN)nn2-c2nnc(-c3ccccc3)c(-c3ccccc3)n2)c(=O)[nH]1 | – | 18 | – | 10 | 11 | – | – | 13 | – | 10 | 8 | – | – | – | – | – | –
CSC(Nc1c(C#N)c(SC)nn1-c1nnc(-c2ccccc2)c(-c2ccccc2)n1)=C(C#N)C#N | – | 17 | – | 21 | 6 | – | – | 8 | – | 9 | 11 | – | – | – | – | – | –

Source: ChEMBL document CHEMBL1155274, “Synthesis of some novel pyrazolo[3,4-b]pyridine and pyrazolo[3,4-d]pyrimidine derivatives bearing 5,6-diphenyl-1,2,4-triazine moiety as potential antimicrobial agents” (Eur J Med Chem, 2009)
